Measured values: ChEMBL document CHEMBL1152537, “Special feature of mixed phosphotriester derivatives of cytarabine” (Bioorg Med Chem, 2009)

Tests used:
[1] = Half life in total cell extract of nucleoside analogue-resistant mouse L1210 10K cells by HPLC analysis in presence of snake venom phosphodiesterase; format: ADME, cell-based
[2] = Half life in total cell extract of deoxynucleoside analogue-sensitive mouse L1210 cells by HPLC analysis in presence of snake venom phosphodiesterase; format: ADME, cell-based
MCF7 [3] = experiment: Cytotoxicity against deoxynucleoside analogue-sensitive human MCF7 cells after 3 days by MTT assay; format: functional, cell-based; details: MCF7, 72 h
How it was run: (§1)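 Adherent lines (Messa in RPMI, MCF7 in DMEM, each with 10% FBS, L-glutamine and penicillin/streptomycin) seeded at 3000 cells/well and left 24 h at 37 °C before drugs were added over a concentration range. After 3 days at 37 °C, MTT (100 µg) was added for 2 h and the formazan dissolved in isopropanol/HCl/water for optical density.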

CCRF-CEM [4] = experiment: Cytotoxicity against deoxynucleoside analogue-sensitive human CCRF-CEM cells after 3 days by MTT assay; format: functional, cell-based; details: 72 h
How it was run: (§2)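 Suspension lines (CCRF-CEM, L1210) grown in RPMI with 10% FBS, L-glutamine and penicillin/streptomycin, added at 10,000 cells/well directly to media holding graded drug concentrations. After 3 days at 37 °C, MTT (100 µg) was added for 2 h and the formazan dissolved in isopropanol/HCl/water for optical density.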

MCF7 [5] = experiment: Cytotoxicity against deoxynucleoside analogue-resistant human MCF7 1K cells overexpressing ribonucleotide reductase after 3 days by MTT assay; format: functional, cell-based; details: MCF7, 72 h; how it was run: as §1
[6] = Cytotoxicity against nucleoside transporter deficient and deoxynucleoside analogue-resistant human CEM/ARAC8C cells after 3 days by MTT assay; format: functional, cell-based; details: 72 h
[7] = Cytotoxicity against deoxycytidine kinase deficient and deoxynucleoside analogue-resistant human MESSA 10K cells after 3 days by MTT assay; format: functional, cell-based; details: 72 h; how it was run: as §1
[8] = Cytotoxicity against deoxynucleoside analogue-sensitive human MESSA cells after 3 days by MTT assay; format: functional, cell-based; details: MES-SA, 72 h; how it was run: as §1
L1210 [9] = experiment: Cytotoxicity against deoxynucleoside analogue-sensitive mouse L1210 cells after 3 days by MTT assay; format: functional, cell-based; details: L1210, 72 h; how it was run: as §2
L1210 [10] = experiment: Cytotoxicity against deoxycytidine kinase deficient and nucleoside analogue-resistant mouse L1210 10K cells after 3 days by MTT assay; format: functional, cell-based; details: L1210, 72 h; how it was run: as §2
CCRF-CEM [11] = experiment: Resistance ratio of IC50 for deoxynucleoside analogue-resistant human CEM/ARAC8C cells to IC50 for deoxynucleoside analogue-sensitive human CCRF-CEM cells; format: functional
How it was run: (§3)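 RR is the 3-day MTT IC50 in the resistant line divided by the IC50 in its sensitive parental line. Significance between IC50s and RRs was tested by Student's t-test.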

L1210 [12] = experiment: Resistance ratio of IC50 for deoxynucleoside analogue-resistant mouse L1210 10K cells to IC50 for deoxynucleoside analogue-sensitive mouse L1210 cells; format: functional; how it was run: as §3

Compound Cc1cn([C@@H]2O[C@H](COP(=O)([O-])Oc3ccccc3)[C@@H](N=[N+]=[N-])[C@@H]2O)c(=O)[nH]c1=O.[Na+] has a half-life [1] of 53 min and a half-life [2] of 53 min.
Compound Cc1cn([C@H]2C[C@H](O)[C@@H](COP(=O)(O)Oc3ccc([N+](=O)[O-])cc3)O2)c(=O)[nH]c1=O has a half-life [1] of 43 min and a half-life [2] of 43 min.
With Nc1ccn([C@@H]2O[C@H](COP(=O)([O-])Oc3ccccc3)[C@@H](O)[C@@H]2O)c(=O)n1.[Na+] the half-life [1] was 276 min and the half-life [2] was 276 min.
With Nc1ccn([C@@H]2O[C@H](CO)[C@@H](O)[C@@H]2O)c(=O)n1 [CYTARABINE] the IC50 (MCF7 [3]) was 4 nM, the IC50 (CCRF-CEM [4]) was 1 nM and the IC50 (MCF7 [5]) was 40 nM. For the same compound, the IC50 [6] was 100 µM, the IC50 [7] was 6.33 mM and the IC50 [8] was 1700 nM. The IC50 (L1210 [9]) was 0.4 nM, the IC50 (L1210 [10]) was 103 µM and the “Ratio IC50” value (CCRF-CEM [11]) was 100000. For the same compound, the “Ratio IC50” value (L1210 [12]) was 257500.
